In series [1] the test system is Streptococcus pneumoniae. Kind of series: Antimicrobial activity against wild-type Streptococcus pneumoniae 548 by broth microdilution method. Type of series: functional. An outline of the steps: (§1)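 Broth microdilution following CLSI guidelines. Values under 12.5 μM are averages of three or more replicates.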
(Broth dilution looks for growth in wells or tubes with falling amounts of substance.)

Series [2] concerns Streptococcus pneumoniae. Put plainly: Antimicrobial activity against Streptococcus pneumoniae 2800 harboring GyrB K143I/T172A mutant by broth microdilution method. Type of series: functional.
Series [3] deals with Staphylococcus aureus. Kind of series: Inhibition of DNA synthesis in methicillin-sensitive Staphylococcus aureus by [3H]-thymidine incorporation assay. Format: functional, organism-based. For orientation: Uptake of a labelled nucleoside into DNA is a usual measure of proliferation.
Series [4] is described as follows: Clearance in mouse at 3 mg/kg, iv or at 10 mg/kg, po by LC-MS/MS method. Type of series: ADME, organism-based. The note with it: in vivo. Summed up: (§2)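 Male mice (CD-1) or male Wistar Hannover rats, three per experiment, given a 15 min iv infusion at 3 mg/kg or oral dosing at 10 mg/kg. Vehicle was DMA:TEG:saline 40/40/20 for mice and meglumine/cyclodextrin for rats. Serial jugular blood was taken over 0–24 h, plasma analysed by LC-MS/MS, and a noncompartmental analysis used. Mean values are given.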

Series [5] is described as follows: Bioavailability in mouse at 3 mg/kg, iv or at 10 mg/kg, po by LC-MS/MS method. Format: ADME, organism-based. The note with it: in vivo. An outline of the steps: as §2
Series [6] can be described thus: Clearance in rat at 3 mg/kg, iv or at 10 mg/kg, po by LC-MS/MS method. The note with it: in vivo. Type of series: ADME, organism-based. Summed up:
as §2

Series [7] can be described thus: Bioavailability in rat at 3 mg/kg, iv or at 10 mg/kg, po by LC-MS/MS method. Type of series: ADME, organism-based. The note with it: in vivo. Summed up:
as §2

The subject of another series is Rattus norvegicus. Put plainly: Toxicity in Wistar Hannover rat at 1000 mg/kg, po administered as single dose. Format: organism-based. Set-up: dose 1000 mg/kg, route oral. The note with it: in vivo. An outline of the steps:
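Single-dose oral phase in groups of three male Wistar Hannover rats, at doses up to 1000 mg/kg. Vehicle was 0.2 M meglumine/20% hydroxypropyl-β-cyclodextrin.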

Series [8] concerns Staphylococcus aureus. Kind of series: Antimicrobial activity against methicillin-sensitive Staphylococcus aureus ARC516 infected in immunocompetant mouse administered as single ip dose starting 2 hrs after infection. Type of series: functional, organism-based.
Series [9] in a line: Cmax in Wistar Hannover rat at 250 mg/kg, po dosed once daily for 14 days measured on day 14. Format: ADME, organism-based. Set-up: dose 250 mg/kg, route oral. Conditions: in vivo. An outline of the steps:
(§3)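 Wistar Hannover rats, 2 males and 2 females per dose, dosed orally once daily for 14 days at 250, 500 or 750 mg/kg/day. Vehicle was 0.2 M meglumine/20% hydroxypropyl-β-cyclodextrin. Blood was sampled on day 14 and exposure measured in blood. Animals were killed after sampling without necropsy.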

Series [10] is described as follows: AUC in Wistar Hannover rat at 250 mg/kg, po dosed once daily for 14 days measured on day 14. Type of series: ADME, organism-based. The note with it: plasma. Further details: dose 250 mg/kg, route oral. Summed up:
as §3

Series [11] in a line: AUC in Wistar Hannover rat at 750 mg/kg, po dosed once daily for 14 days measured on day 14. Type of series: ADME, organism-based. Further details: dose 750 mg/kg, route oral. The note with it: plasma. Summed up:
as §3

The nature of series [12]: Fraction unbound in human plasma at 10 uM after 16 hrs by LC-MS/MS analysis. Format: ADME, cell-free. An outline of the steps:
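Compound at 10 μM in human, rat or mouse plasma, equilibrium dialysis against buffer at 37 °C for 16 h. Buffer and plasma concentrations measured by LC-MS/MS, and the free fraction taken from their ratio.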

A short description of series [13]: Solubility of the compound. Format: physicochemical.
The subject of series [14] is Escherichia coli. Kind of series: Antimicrobial activity against Escherichia coli by broth microdilution method. Type of series: functional. An outline of the steps:
as §1

Series [15] deals with Escherichia coli. Kind of series: Antimicrobial activity against tolC-deficient Escherichia coli by broth microdilution method. Type of series: functional. Summed up: as §1
The subject of series [16] is Staphylococcus aureus. Put plainly: Antimicrobial activity against Staphylococcus aureus 2792 harboring wild-type GyrA and GyrB R144A mutant by broth microdilution method. Type of series: functional.

Here are results for 1 molecule from ChEMBL document CHEMBL3352584, “Novel DNA gyrase inhibiting spiropyrimidinetriones with a benzisoxazole scaffold: SAR and in vivo characterization” (J Med Chem, 2014).

In brackets after ≈: the same amount, converted by molar mass. A value given as a limit tells only on which side of the number the result lay.

By MIC is commonly meant the lowest concentration found to suppress growth. High values mean weaker potency, low ones greater potency. In general, IC50 refers to the concentration that gives 50% inhibition. By bioavailability is commonly meant the share of a dose that reaches the circulation, judged against a reference dose that is usually intravenous. The Cmax is the highest concentration seen after dosing. By AUC is commonly meant the area under the concentration-time curve, a measure of exposure. Read a high AUC as high exposure. Broadly, the fraction unbound is the share of the substance not bound to proteins or other matrix. In general, solubility refers to how much of the substance goes into solution per volume. A higher solubility goes with much dissolved substance. Regarding `Cc1noc2c(F)c3c(cc12)CC1(C(=O)NC(=O)NC1=O)[C@H]1[C@H](C)O[C@H](C)CN31`, the minimum inhibitory concentration (MIC) was 4 µg/mL (≈ 9.94 µM) in the series with Streptococcus pneumoniae [1]; 4 µg/mL (≈ 9.94 µM) against Streptococcus pneumoniae [2]; 45 µM (≈ 18.1 µg/mL) against Escherichia coli [14]; at most 0.2 µM in the series on Escherichia coli [15]; 0.5 µg/mL (≈ 1.24 µM) in the series with Staphylococcus aureus [16]. In addition, in the series with Staphylococcus aureus [3], the IC50 was 0.06 µg/mL (≈ 0.149 µM). The values for the clearance in [4] and in series [6] were 38 mL/min/kg and 32 mL/min/kg, respectively. The results for the bioavailability in series [5] and in [7] were 58% and 71%, respectively. The results for the Activity result with Rattus norvegicus and with Staphylococcus aureus [8] were “Toxic” and “Dose-dependent effect”, respectively. Besides, the concentration in series [9] peaked (Cmax) at 290 µM. For the same molecule, the AUC at 336 h was 2300 µM·h in series [10] and 4600 µM·h in [11]. Moreover, the free fraction (fraction unbound) at 16 h, 10 µM in series [12] amounted to 0.094. In series [13], this molecule showed a solubility above 1000 µM.
